Reference: ChEMBL document CHEMBL1921714, “Discovery of aminobenzyloxyarylamides as κ opioid receptor selective antagonists: application to preclinical development of a κ opioid receptor antagonist receptor occupancy tracer” (J Med Chem, 2011)
Active and inactive are the calls of the source. The calls are words filed in the database; no cut-off is given here.

What was measured:
CHO [1] = test: Selectivity ratio of Ki for human opioid mu receptor expressed in CHO cells to Ki for human opioid kappa receptor expressed in CHO cells; format: cell-based
[2] = target: T1, Kappa-type opioid receptor (Homo sapiens, UniProt P41145); test: Displacement of [3H]diprenorphine from human opioid kappa receptor expressed in CHO cells after 120 mins by scintillation counting; format: cell-based
Method in brief: (§1)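 11-point curves, 0.01 nM–1 μM final. 120 min at 22 °C, then filtration and scintillation counting. Nonspecific binding set by 10 μM naltrexone. Four-parameter IC50; Ki by Cheng–Prusoff.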

Nucleic Acid = test: Ratio of drug uptake in striatum to cerebellum in rat at 3 ug/kg, iv measured after 40 mins by LC/MS/MS analysis; format: ADME, organism-based; details: in vivo, 0.003 mg/kg
Method in brief: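 Groups of four rats were given iv tracer and killed 20 or 40 min after dosing. Striatum (total binding) and cerebellum (nonspecific, null region) were extracted in acetonitrile/0.1% formic acid and quantified by LC/MS/MS. Binding potential was calculated as (striatum/cerebellum concentration) − 1.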

HEK293 [3] = test: Selectivity ratio of Ki for human opioid delta receptor expressed in HEK293 cells to Ki for human opioid kappa receptor expressed in CHO cells; format: cell-based
[4] = target: T2, Delta-type opioid receptor (Homo sapiens, UniProt P41143); test: Antagonist activity at human opioid delta receptor expressed in HEK293 cells assessed as inhibition of DPDPE-induced [35S]GTP-gamma-S binding after 4 hrs by scintillation counting; format: functional, cell-based
Cerebellum = test: Drug uptake in rat cerebellum at 3 ug/kg, iv pretreated 1 hr with 3-Fluoro-4-[4-[[ (2S)-2-(3-fluorophenyl)pyrrolidin-1-yl]methyl]- phenoxy]benzamide measured after 40 mins by LC/MS-MS analysis; format: ADME, organism-based; details: in vivo, 0.003 mg/kg
Method in brief: (§2)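 Rats were pretreated 1 h with the κ antagonist at a range of doses, then given tracer at 3 ug/kg iv. Brains were taken 40 min after tracer. Striatum and cerebellum were extracted in acetonitrile/0.1% formic acid and tracer levels quantified by LC/MS/MS.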

Striatum [5] = test: Drug uptake in rat striatum at 3 ug/kg, iv measured after 40 mins by LC/MS-MS analysis; format: ADME, organism-based; details: in vivo, 0.003 mg/kg
Method in brief: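 Groups of four rats received a single iv tracer dose and were killed 20 or 40 min later. Striatum was weighed, homogenized in 4 volumes acetonitrile/0.1% formic acid and centrifuged. The supernatant was diluted and analysed by LC/MS/MS against standards spiked into naive rat brain. %SUV = tissue amount/injected dose × 100.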

[6] = target: T1, Kappa-type opioid receptor; test: Agonist activity at human opioid kappa receptor expressed in CHO cells assessed as stimulation of [35S]-GTPgammaS binding at 10 uM; format: functional, cell-based
Method in brief: (§3)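 Agonist mode: membranes from CHO (κ, μ) or HEK293 (δ) cells expressing cloned human receptors, no agonist added, tested at up to 10 μM. [35S]GTP-γ-S (0.5 nM final) binding in HEPES pH 7.4, MgCl2, NaCl, EDTA, DTT, 200 μM GDP. Read by WGA SPA beads after 2 h (δ) or 4 h (κ, μ) at room temperature, then 4 °C overnight.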

Mu-type opioid receptor [7] = target: T3, Mu-type opioid receptor (Homo sapiens, UniProt P35372); test: Agonist activity at human opioid mu receptor expressed in CHO cells assessed as stimulation of [35S]-GTPgammaS binding at 10 uM; format: functional, cell-based; method in brief: as §3
Mu-type opioid receptor [8] = target: T3, Mu-type opioid receptor; test: Antagonist activity at human opioid mu receptor expressed in CHO cells assessed as inhibition of DAMGO-induced [35S]GTP-gamma-S binding after 4 hrs by scintillation counting; format: functional, cell-based
HEK293 [9] = test: Selectivity ratio of Kb for human opioid delta receptor expressed in HEK293 cells to Kb for human opioid kappa receptor expressed in CHO cells; format: cell-based
Method in brief: (§4)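 Kb ratios from antagonist [35S]GTP-γ-S SPA on CHO (κ, μ) or HEK293 (δ) membranes. Agonists at about 80% maximal: U69,593 300 nM (κ), DAMGO 1 μM (μ), DPDPE 30 nM (δ). 11-point curves, top 1 or 10 μM. Nonspecific binding: NorBNI, naltrexone or naltriben, each 10 μM. Kb = IC50/(1+D/EC50); geometric means with SEM.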

Mu-type opioid receptor [10] = target: T3, Mu-type opioid receptor; test: Displacement of [3H]diprenorphine from human opioid mu receptor expressed in CHO cells after 120 mins by scintillation counting; format: cell-based; method in brief: as §1
[11] = target: T1, Kappa-type opioid receptor; test: Antagonist activity at human opioid kappa receptor expressed in CHO cells assessed as inhibition of U69593-induced [35S]GTP-gamma-S binding after 4 hrs by scintillation counting; format: functional, cell-based
Striatum [12] = test: Drug uptake in rat striatum at 3 ug/kg, iv pretreated 1 hr with 3-Fluoro-4-[4-[[ (2S)-2-(3-fluorophenyl)pyrrolidin-1-yl]methyl]- phenoxy]benzamide measured after 40 mins by LC/MS-MS analysis; format: ADME, organism-based; details: in vivo, 0.003 mg/kg; method in brief: as §2
[13] = target: T2, Delta-type opioid receptor; test: Displacement of [3H]diprenorphine from human opioid delta receptor expressed in HEK293 cells after 120 mins by scintillation counting; format: cell-based; method in brief: as §1
CHO [14] = test: Selectivity ratio of Kb for human opioid mu receptor expressed in CHO cells to Kb for human opioid kappa receptor expressed in CHO cells; format: cell-based; method in brief: as §4
[15] = target: T2, Delta-type opioid receptor; test: Agonist activity at human opioid delta receptor expressed in HEK293 cells assessed as stimulation of [35S]-GTPgammaS binding at 10 uM; format: functional, cell-based; method in brief: as §3

T3 sequence (P35372 whole entry): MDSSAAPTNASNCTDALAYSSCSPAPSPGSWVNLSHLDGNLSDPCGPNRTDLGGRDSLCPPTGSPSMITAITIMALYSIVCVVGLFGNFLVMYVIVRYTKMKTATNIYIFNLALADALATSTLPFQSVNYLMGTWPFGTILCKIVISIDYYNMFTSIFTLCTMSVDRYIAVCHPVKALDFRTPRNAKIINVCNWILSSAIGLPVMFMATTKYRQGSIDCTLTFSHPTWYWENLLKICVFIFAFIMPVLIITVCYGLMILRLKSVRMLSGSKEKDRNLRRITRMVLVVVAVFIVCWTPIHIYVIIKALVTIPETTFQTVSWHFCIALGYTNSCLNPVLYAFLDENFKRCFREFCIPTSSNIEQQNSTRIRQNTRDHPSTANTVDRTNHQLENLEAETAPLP
T1 sequence (P41145 whole entry): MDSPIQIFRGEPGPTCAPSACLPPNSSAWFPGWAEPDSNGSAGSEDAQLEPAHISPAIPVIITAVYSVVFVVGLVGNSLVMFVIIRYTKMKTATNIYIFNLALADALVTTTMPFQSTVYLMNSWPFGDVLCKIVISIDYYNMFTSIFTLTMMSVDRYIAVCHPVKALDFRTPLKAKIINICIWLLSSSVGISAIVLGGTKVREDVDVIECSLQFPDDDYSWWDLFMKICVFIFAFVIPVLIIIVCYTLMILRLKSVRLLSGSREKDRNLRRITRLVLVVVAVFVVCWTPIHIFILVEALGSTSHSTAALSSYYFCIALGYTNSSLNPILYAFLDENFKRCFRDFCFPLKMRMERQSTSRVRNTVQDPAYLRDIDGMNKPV
T2 sequence (P41143 whole entry): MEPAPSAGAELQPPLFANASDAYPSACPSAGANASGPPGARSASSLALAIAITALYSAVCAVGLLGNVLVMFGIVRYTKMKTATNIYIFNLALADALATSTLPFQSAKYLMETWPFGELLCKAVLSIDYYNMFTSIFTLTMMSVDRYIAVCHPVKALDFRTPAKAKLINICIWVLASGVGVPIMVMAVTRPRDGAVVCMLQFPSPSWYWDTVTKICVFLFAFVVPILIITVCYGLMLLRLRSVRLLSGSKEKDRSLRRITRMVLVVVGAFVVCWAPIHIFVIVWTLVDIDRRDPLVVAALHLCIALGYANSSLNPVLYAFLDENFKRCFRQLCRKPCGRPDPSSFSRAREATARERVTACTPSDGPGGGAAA

## NC(=O)c1ccc(Oc2ccc(CN3CCC[C@H]3c3cccnc3)cc2)c(Cl)c1
CHO [1]
  Ratio Ki: 36
[2]
  Ki: 0.722 nM
Nucleic Acid
  Ratio: 1.2
HEK293 [3]
  Ratio Ki: 212
[4]
  Kb: 83.3 nM
Cerebellum
  Drug uptake: Not Active
Striatum [5]
  SUV: 67%
[6]
  Activity: inactive
Mu-type opioid receptor [7]
  Activity: inactive
Mu-type opioid receptor [8]
  Kb: 6.8 nM
HEK293 [9]
  Ratio: 132
Mu-type opioid receptor [10]
  Ki: 25.8 nM
[11]
  Kb: 0.632 nM
Striatum [12]
  Drug uptake: Active
[13]
  Ki: 153 nM
CHO [14]
  Ratio: 11
[15]
  Activity: inactive
